TbMetRS inhib = blocks T. brucei methionyl-tRNA synthetase activity; inhibition, % at 11.9 µM; AID 624268; actives 0.4% (n = 360,000); purified T. brucei MetRS, ATP depletion, Kinase-Glo luminescence;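 active means inhibition above a per-plate cutoff of the control wells' mean inhibition plus 3 SD, cut at about 5.5% in these data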;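 further: 0% = DMSO wells median and 100% = median of wells with control inhibitor compound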
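technique = Kinase-Glo luminescence, ATP depletion format | system = purified MetRS (methionyl-tRNA synthetase) enzyme from Trypanosoma brucei | timing = 15 min preincubation, 2 h reaction, all 25 °C | evaluation = percent inhibition versus plate control medians | dosing = single dose, 11.9 µM final nominal, 0.9% final DMSO | also added = substrates ATP, L-methionine and bulk Escherichia coli tRNA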
HNF4A DNA FP = change in binding of human HNF4 alpha to DNA | actives 0.3% (n = 360,000) | AID 1224865 | activity change, % at 10 µM | P41235 | HNF4a-FITC DNA binding, fluorescence polarization, 1 h; in the data active means activity change above about 30%, passing the limit was not always enough
Rpn11 inh = Rpn11 (human) deubiquitinase inhibition; human 26S proteasome, Ub4-pepOG fluorescence polarization; 20S core pre-blocked with epoxomicin; inhibition, % at 20 µM; actives 0.59% (n = 360,000);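 active means inhibition at 20 µM, scaled to each plate's controls, above about 33%, limit read from the data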
Target sequence (O00487 whole entry, looked up): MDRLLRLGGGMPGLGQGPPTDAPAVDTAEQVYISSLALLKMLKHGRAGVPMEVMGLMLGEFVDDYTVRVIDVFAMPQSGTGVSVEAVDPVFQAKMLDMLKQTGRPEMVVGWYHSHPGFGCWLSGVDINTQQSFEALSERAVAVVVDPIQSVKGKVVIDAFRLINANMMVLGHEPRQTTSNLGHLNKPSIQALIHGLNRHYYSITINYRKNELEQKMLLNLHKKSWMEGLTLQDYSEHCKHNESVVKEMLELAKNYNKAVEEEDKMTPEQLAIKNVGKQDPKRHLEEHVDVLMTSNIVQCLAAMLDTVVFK
PREPL inhibitor = inhibits the human prolyl oligopeptidase-like enzyme; actives 0.68% (n = 320,000); inhibition, % at 5.96 µM; recombinant PREPL, fluorescence polarization activity-based probe; in the data active means inhibition above about 43%;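 further: 0% = enzyme with DMSO and 100% = wells lacking enzyme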
CSN inh = blocks human CSN-mediated cullin deneddylation; Q92905; Purified CSN, SCF-Nedd8-OG deneddylation, fluorescence polarization; inhibition, % at 12.5 µM; actives 0.38% (n = 360,000);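 active means pattern-corrected inhibition above about 35%, with an unprinted fluorescence ratio check between 0.5 and 1.5, limit read from the data, passing the limit was not always enough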;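 further: 0% = enzyme with substrate and 100% = substrate without enzyme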
Target sequence (Q92905 whole entry, looked up, one chain of several): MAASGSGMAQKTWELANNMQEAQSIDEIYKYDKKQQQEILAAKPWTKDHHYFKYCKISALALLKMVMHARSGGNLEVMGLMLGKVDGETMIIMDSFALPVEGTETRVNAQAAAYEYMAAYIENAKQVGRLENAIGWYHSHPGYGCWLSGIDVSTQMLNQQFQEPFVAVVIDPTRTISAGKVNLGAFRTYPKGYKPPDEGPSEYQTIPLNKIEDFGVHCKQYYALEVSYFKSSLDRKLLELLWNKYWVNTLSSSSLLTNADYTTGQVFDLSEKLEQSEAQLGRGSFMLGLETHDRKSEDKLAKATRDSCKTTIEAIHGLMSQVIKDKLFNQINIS
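Assay system: HEK293T-derived human Csn5 enzyme; quantity: 0.24 nM enzyme; medium: Tris/NaCl/DTT buffer, pH 7.5; also added: substrate SCFSkp2-Nedd8OG, 10 nM; doses: 12.5 µM compound; schedule: 90 min reaction at room temperature; signal: FP; read-out: % inhibition of substrate cleavage by Csn5; benchmarks: substrate-only high control, full reaction low control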
Neddyl block = cullin neddylation inhibition. P61081+Q13564. actives 0.58% (n = 360,000). inhibition, % at 25 µM. TR-FRET cullin neddylation, biochemical; in the data active means inhibition above about 36%
The depositor's hits bear a star; . = not tested or not shown. A selection: hits, their analogues and other compounds. The true share with any hit is near 2.4%.

SMILES | TbMetRS inhib | HNF4A DNA FP | Rpn11 inh | PREPL inhibitor | CSN inh | Neddyl block
CCNc1oc(/C=C/c2ccc(OCC)cc2)nc1C#N | 0 | -1 | 0 | 23 | -1 | 47*
CC1CCCCC1NC(=O)CCn1ccc2cc(S(=O)(=O)N3CCCC3)ccc21 (centres undefined) | 0 | -2 | -2 | 2 | -1 | 0
Cn1cccc1C(=O)OCC(=O)N1CCc2ccccc2C1 | 0 | 2 | 3 | . | -3 | 2
Cc1cc(C)c(C)c(S(=O)(=O)Nc2ccccc2C(=O)NCCCn2ccnc2)c1C | -1 | 1 | 0 | . | 3 | 38*
Cc1cc(C)c2c(c1)CC(C)(C)CC2=O | 0 | 57* | 2 | . | -3 | -3
CC(=O)Nc1ccc2nc3c(=O)n(C)c(=O)n(C)c3nc2c1 | 0 | -21 | -59 | 25 | -4 | 80*
O=C(N/N=C/c1c(O)ccc2ccccc12)c1cccnc1 | 0 | 43* | . | 22 | 28 | -44
CC1(C)Cc2c(c(=S)nc(-c3ccccc3)n2CCCN2CCOCC2)CO1 | 1 | -2 | 9 | -8 | 37* | -25
CCOc1cc([N+](=O)[O-])cc2c1C(=O)Nc1ccccc1O2 | 0 | 14 | . | -1 | 43* | -11
CC(C)N(CC(N)=O)C(=O)c1sc2cc(F)ccc2c1Cl | -2 | -2 | -1 | -7 | -2 | -1
CCOC(=O)N1CCN(/C=C(\C#N)c2nc3ccccc3s2)CC1 | -1 | 29 | . | 7 | 6 | -22
CC(C)(C)NC(=O)C(c1ccc(C(F)(F)F)cc1)n1c(=O)c(-c2ccco2)nc2ccccc21 (centres undefined) | 0 | 42* | . | . | 27 | 19
CN(C)c1ccc(S(=O)(=O)N2CCC(Cc3ccccc3)CC2)cn1 | 0 | 3 | 2 | 6 | 1 | 12
CCCn1c(N)c(C(=O)COC(=O)c2cccc(S(=O)(=O)N3CCOCC3)c2)c(=O)[nH]c1=O | 0 | 1 | -4 | -2 | 0 | 7
Cc1cc(=O)[nH]c(N/N=C/c2cccc(Br)c2)n1 | 0 | 5 | -1 | -15 | 4 | -21
Cc1ccc(S(=O)(=O)/N=C(/Nc2c(C)cccc2C)c2ccccc2)cc1 | 0 | -4 | -1 | -5 | 0 | -4
COc1ccccc1NC(=O)COc1coc(CN2CCN(c3ccccc3)CC2)cc1=O | -1 | -1 | -7 | 9 | 1 | 6
Cc1ccc(C(=O)NNC(=O)CSc2nnc3c(n2)[nH]c2ccc(F)cc23)cc1 | 1 | -10 | 10 | 1 | 43* | 31
CCCCC(=O)N(C)c1c(CC)nc2c(OCc3ccccc3C)cccn12 | 0 | 2 | -3 | . | -5 | 0
CSc1ccc(Cn2c(C)c(C(=O)NCc3ccc4c(c3)OCCO4)sc2=O)cc1 | 0 | 4 | 2 | . | -4 | -5
CCCCC(=O)N1CCN(c2nc3ccc(OCC)cc3s2)CC1 | 0 | 11 | -6 | 11 | 63* | -9
COc1ccc(C2=NOC(Cn3nc(-c4ccccc4)cc3C(=O)NCc3ccc(C)cc3)C2)cc1 (centres undefined) | 0 | 8 | 2 | 9 | 35* | 1
C#CCOCCOCCOCCNc1nc(N2CCN(C(=O)CCCCCCCCCCNC(=O)[C@H](CCCCN)n3cc(C[C@@H](C)CC)nn3)CC2)nc(N2CCN(C(=O)CCCCCCCCCCNC(=O)[C@H](CCCN=C(N)N)n3cc(C[C@@H](C)CC)nn3)CC2)n1 | 0 | 213 | 128* | 66* | 137* | -3
CCOc1ncccc1C(=O)OCC(=O)NC1CCCCCC1 | 0 | -1 | -6 | . | -2 | -7
COc1ccc2c(c1)CCO[C@]21O[C@H](CCO)C[C@H](O)[C@H]1O | -2 | -1 | -2 | . | 0 | -3
SMILES | TbMetRS inhib | HNF4A DNA FP | Rpn11 inh | PREPL inhibitor | CSN inh | Neddyl block
CCn1c(CSc2nnc(-c3cccnc3)n2-c2ccccc2C)nc2cc(C(=O)O)ccc21 | . | . | . | 49* | . | .
CS(=O)(=O)N(CC(=O)Nc1ccc2c(c1)OCO2)Cc1ccccc1 | 0 | 3 | -2 | 2 | -6 | -6
Cc1ccc(NC(=O)NC(=O)N(C(C)C)S(C)(=O)=O)nc1 | -1 | -1 | -11 | 7 | -5 | 53*
COc1cccc(CSc2nc3ccccc3[nH]2)c1 | 0 | 32* | 3 | 7 | 0 | 8
CN1CC(O)(C(O)C(O)C(O)CO)SC1=S (centres undefined) | 0 | 7 | -3 | . | 2 | 2
CCOc1cc(/C=N/NC(=O)c2nnn(-c3nonc3N)c2C)ccc1OCc1ccc(C)cc1 | 0 | 25 | 8 | . | 41* | .
O=Cc1ccc(-c2cccc([N+](=O)[O-])c2)o1 | 0 | -1 | 5 | 4 | 5 | -23
Cc1c(C)c2ccc(OCC(=O)NCCN3CCOCC3)c(C)c2oc1=O | 0 | -2 | 4 | 25 | 2 | 47*
O=C(N/N=C/c1cccnc1)c1cc2ccccc2o1 | -1 | 1 | -2 | -4 | -5 | -33
COP(=O)(OC)c1nc(-c2cccc3ccccc23)oc1NCc1ccccc1 | 0 | -3 | 1 | 2 | 85* | .
COc1ccc([C@H]2CC(=O)C=C(c3cccc(Cl)c3)C2)cc1 | 0 | 5 | -6 | -21 | 3 | -39
CC1=C(c2ccccc2)SC2=NCCN21 | -2 | 0 | -2 | . | -1 | 11
Cc1ccc(CNn2cn[nH]c2=S)cc1 | 0 | -3 | -4 | -4 | -3 | 1
N#Cc1cc(N)c(Nc2ccccc2)cc1C#N | 8.2* | -4 | 1 | 19 | 7 | .
COc1ccc(-c2n[nH]c(=S)n2-c2ccc(C)cc2C)cc1 | 0 | 36* | -7 | -5 | 1 | 0
Cc1ccc(S(=O)(=O)N(C(=N)N)c2nc(N(C)C)nc(N(C)C)n2)cc1 | -1 | 1 | 4 | -1 | 4 | 9
COC(=O)CSc1nnc(CNC(=O)c2cc(OC)c(OC)c(OC)c2)n1C | 0 | 28* | 3 | 1 | -6 | 6
COc1cccc(C2CC(c3ccccc3C)n3nc(N)nc3N2)c1 (centres undefined) | 0 | 0 | 1 | 22 | 0 | -3
COc1ccc(CC(=O)N2CCN(c3ccc(C4=NNC(=O)CC4C)cc3)CC2)cc1 (centres undefined) | -1 | 5 | 2 | 7 | 7 | 46*
CC1=C(C(=O)N2CCCCCC2)CC(CC(=O)NC2CCCCC2)C(=O)N1Cc1ccccc1 (centres undefined) | 0 | -4 | 12 | . | 117* | -10
O=c1[nH]c2ccc(N=Cc3c(O)ccc4cc(Br)ccc34)cc2[nH]1 | 0 | 17 | 23 | . | 42* | -47
O=C(NN1C(=O)/C(=C/c2cc([N+](=O)[O-])ccc2O)SC1=S)c1ccccc1O | . | . | . | -1 | . | .
Cc1ccn2c(NC3CCCCC3)c(-c3ccc(SC4CCCCC4)cc3)nc2c1 | -1 | 54* | . | . | 19 | .

Screens from PubChem BioAssay.
